OX1R antag-1 = OX1R (HCRTR1) antagonists, primary screen, fluorescence, CHO/OX1R cells, Fluo-8 calcium, orexin A; Orexin/Hypocretin receptor type 1 (Homo sapiens), O43613; Fluo-8 calcium fluorescence; inhibition, % at 5 µM; hit rate 0.43% among 330,000; AID 434989, 2010;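 active means inhibition above its plate's threshold, mean inhibition of all tested compounds on the plate plus 3 SD, cut at about 37% in these data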
CHO parental Ca = ATP-evoked calcium signal inhibitors, parental CHO, primary screen, counter-screen for OX1R antagonist project, cell-based, fluorescence, Fluo-8 calcium dye; parental CHO-K1, ATP-induced calcium, Fluo-8 fluorescence; inhibition, % at 5.6 µM; AID 463079, 2010; hit rate 0.63% among 330,000;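 active means inhibition above that plate's mean sample inhibition plus 3 SD, cut at about 26% in these data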
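Test system: parental CHO cells; detection: calcium-sensitive Fluo-8 fluorescence; evaluation: percent inhibition of calcium signal; also added: ATP as calcium-mobilizing challenge; repeats: one well per compound; control set: ATP-challenged DMSO wells low, unchallenged DMSO wells high; compound: single nominal dose of 5.6 µM per compound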
TAAR1 antagonist = human TAAR1 antagonists, primary screen, Fluo-8 calcium fluorescence, CHO RD-HGA16 cells | antagonist | AID 624466, 2012 | inhibition, % at 3 µM | Trace amine-associated receptor 1 (Homo sapiens), Q96RJ0 | hit rate 1.5% among 360,000;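 active means inhibition above a per-plate cutoff, the mean inhibition of test compounds on that plate plus 3 SD, cut at about 49% in these data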
Target sequence (Q96RJ0 whole entry, looked up): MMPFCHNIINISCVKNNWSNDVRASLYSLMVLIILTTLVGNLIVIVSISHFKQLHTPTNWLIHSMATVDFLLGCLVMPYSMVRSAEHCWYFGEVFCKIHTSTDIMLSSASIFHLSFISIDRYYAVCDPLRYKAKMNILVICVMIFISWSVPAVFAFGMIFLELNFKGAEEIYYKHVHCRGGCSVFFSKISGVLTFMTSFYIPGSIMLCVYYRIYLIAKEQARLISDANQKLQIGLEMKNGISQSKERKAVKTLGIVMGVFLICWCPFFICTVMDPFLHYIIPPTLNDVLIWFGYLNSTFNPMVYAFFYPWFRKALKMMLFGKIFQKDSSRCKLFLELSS
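Assay system: RD-HGA16 CHO cells with stable hTAAR1 and Gα16 / Reagent: EC80 β-phenethylamine stimulus / Doses: 3 µM, single point / Timing: dye loading 75 min at 37 °C, then 30 min room temperature / Measured by: Fluo-8 intracellular calcium dye fluorescence, real-time kinetic reads / Controls: vehicle wells and EC80 agonist wells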
OX1R antag-2 = antagonists of human orexin 1 receptor (OX1R). Orexin/Hypocretin receptor type 1 (Homo sapiens), O43613. OX1R-expressing cells, FRET antagonist read-out. inhibition, % at 6.6 µM. hit rate 1.8% among 330,000. AID 485270, 2010; in the data active means inhibition mostly above about 38%, no sharp cut-off; inactive means mostly below about 40%
TAAR1 agonist = human TAAR1 agonists, primary screen, Fluo-8 calcium fluorescence, CHO RD-HGA16 cells; vehicle wells 0%, saturating PEA agonist 100%; hit rate 0.99% among 360,000; activation, % at 3 µM;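 active means activation above the mean activation of all test compounds in the run plus 3 SD, cut at about 38% in these data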
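Assay system: CHO-derived RD-HGA16 cells with stable Gα16 and human TAAR1; timing: 17-24 h seeding, 75 min 37 °C dye, 30 min RT; read-out: % activation from peak over basal fluorescence ratio, DMSO-to-PEA scaled; measured by: kinetic Fluo-8 calcium fluorescence; benchmarks: low control DMSO, high control PEA (EC100); doses: 3 µM single concentration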
GPR7 antagonist = GPR7 receptor antagonists, primary screen, cell-based, fluorescence, single concentration; GPR7-expressing cells, fluorescence antagonist assay; inhibition, % at 4.4 µM; hit rate 1.1% among 290,000; in the data active means inhibition above about 16%, passing the limit was not always enough;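 further: cells stimulated with the agonist NPW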
Target sequence (P48145 whole entry, looked up): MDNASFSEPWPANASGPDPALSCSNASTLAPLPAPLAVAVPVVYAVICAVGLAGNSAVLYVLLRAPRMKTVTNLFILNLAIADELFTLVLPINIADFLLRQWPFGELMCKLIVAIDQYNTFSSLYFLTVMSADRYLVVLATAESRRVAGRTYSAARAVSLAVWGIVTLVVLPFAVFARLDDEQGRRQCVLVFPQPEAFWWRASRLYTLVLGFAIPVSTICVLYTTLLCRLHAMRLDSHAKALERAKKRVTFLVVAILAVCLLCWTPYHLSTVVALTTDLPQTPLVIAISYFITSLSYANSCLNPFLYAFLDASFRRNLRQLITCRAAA
GPR7 antag conf = GPR7 receptor antagonists, confirmation, cell-based, fluorescence, single concentration; shares compounds with GPR7 antagonist; GPR7-expressing cells, calcium fluorescence antagonist mode; inhibition, % at 4.4 µM; hit rate 52% among 2,400; AID 1952, 2009; in the data active means inhibition above about 24%;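 further: stimulated with the GPR7 agonist NPW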
MCHR1 antag = MCHR1 antagonists in cells, counter-screen for GPR7 antagonist project, cell-based, fluorescence, human; shares compounds with GPR7 antagonist; inhibition, % at 4.4 µM; AID 2148, 2009; MCHR1-expressing cells, fluorescence antagonist assay; hit rate 62% among 2,400; in the data active means inhibition above about 22%
A number is an active result; 0 = inactive; - = no result shown; ! = repeats disagree. Most compounds without a hit are left out; they make up all but 4.5% or so of the library.

SMILES	OX1R antag-1	CHO parental Ca	TAAR1 antagonist	OX1R antag-2	TAAR1 agonist	GPR7 antagonist	GPR7 antag conf	MCHR1 antag
CCc1nnc(NC(=O)COC(=O)c2cc(OC)cc(OC)c2)s1	0	0	0	0	0	-	-	-
O=C(NC(=S)Nc1cccc([N+](=O)[O-])c1)C1CCCCC1	0	0	0	0	0	32.2	33.0	38.9
COc1cc(-c2noc(CCCC(=O)NC3CCCCC3)n2)cc(OC)c1OC	0	0	0	0	0	0	-	-
O=C(Nc1ccc(F)c(Cl)c1)N1CCCCCC1	0	0	0	0	0	0	-	-
O=C(COC(=O)c1cc([N+](=O)[O-])ccc1N1CCOCC1)Nc1cccc(F)c1	0	0	0	71	0	35	0	24
CC1CCC(C(C)C)C(OC(=O)Cn2c(-c3ccccc3)[n+](C)c3ccccc32)C1 (stereo unspecified)	0	42!	0	0	0	86	92	83
O=C(CN1C(=O)C(=O)N(C2CCCC2)C1=O)NCCc1ccc(F)cc1	0	0	0	0	0	-	-	-
Cc1cc(C)cc(NC(=O)C2C3C=CC4(O3)C2C(=O)N(CCCN2CCCC2)C4C(=O)NC2CCCC(C)C2C)c1 (stereo unspecified)	0	0	0	0	0	27	0	0
CCN(CC)CCNC(=O)c1ccc(NC(=O)c2cn(-c3ccc(F)cc3)nc2-c2cccc(OC)c2)cc1	0	0	0	0	0	0	-	-
CN(C)S(=O)(=O)c1cccc(NC(=S)NC(=O)C2CCCCC2)c1	0	0	0	0	0	32.3	0	35.1
CCN1C(=O)[C@@H]2[C@@H](c3ccc(SC4CCCCC4)cc3)N3CCCC[C@@]3(C(=O)OC)[C@@H]2C1=O	0	0	0	0	0	-	-	-
COc1ccc2sc(N(CCCN(C)C)C(=O)c3ccc(S(=O)(=O)N4CCCC4)cc3)nc2c1	0	0	0	0	0	-	-	-
Cc1ccc2c(c1)c1c(n2CC(O)CNC2CCCCC2)CCCC1 (stereo unspecified)	0	0	0	0	0	32	56	54
CC(=O)Nc1ccc(NC(=O)C(C)OC(=O)CNS(=O)(=O)c2ccc(Br)cc2Cl)cc1 (stereo unspecified)	0	0	0	0	0	0	-	-
O=C1CCCN2N=C(SCC(=O)N3N=C(c4ccc(Br)cc4)CC3c3ccc(F)cc3)SC2=N1 (stereo unspecified)	0	0	0	0	0	22	0	0
N=c1n(Cc2ccccc2)c2ccccc2n1CC(O)COc1ccc(Cl)cc1Cl (stereo unspecified)	-	-	0	-	47	28	77	98
COc1ccc(C)cc1N(C(=O)c1ccco1)C(C(=O)NC1CCCC1)c1cc(OC)c(OC)c(OC)c1 (stereo unspecified)	0	0	0	0	0	42.9	38.1	23.6
O=c1[nH]c(C2CCN(S(=O)(=O)c3ccccc3)CC2)nc2c1nnn2Cc1cccc(Cl)c1	0	0	0	0	0	25	0	0
COc1ccc(NC(=O)N2C[C@H]3CON(C)[C@H]3C[C@H]2c2ccc(N3CCCCC3)cc2)cc1	-	-	0	-	0	-	-	-
COc1ccc(C(=O)/C=C/c2ccc(N(C)C)cc2)c(OC)c1	112	59	52	83	73	32	58	81
C[C@H]1CN([C@@H](C)CO)C(=O)c2cc(NC(=O)C3CCCCC3)ccc2O[C@H]1CN(C)CC1CCCCC1	0	0	0	0	0	-	-	-
CCCCCc1c(-c2ccc(F)cc2F)ncn1CCc1ccccc1OC	-	-	0	-	0	-	-	-
O=C(CNS(=O)(=O)c1ccc([N+](=O)[O-])cc1)N/N=C/c1ccc(O)cc1O	0	0	0	0	0	41	64	44
CN1CCN(CC(=O)Nc2cccc(S(=O)(=O)N(C)c3ccccc3)c2)CC1	0	0	0	0	0	-	-	-
CCCCC(c1nnnn1C1CCCC1)N1CCN(C2CCCCC2)CC1 (stereo unspecified)	0	0	0	0	0	42.3	47.0	0
SMILES	OX1R antag-1	CHO parental Ca	TAAR1 antagonist	OX1R antag-2	TAAR1 agonist	GPR7 antagonist	GPR7 antag conf	MCHR1 antag
COc1ccc(Oc2c(Cl)cnn(-c3ccc(C)cc3)c2=O)cc1	0	0	0	0	0	31.6	63.4	0
CC1=C(C(=O)Nc2ccccc2C(F)(F)F)C(c2sccc2C)NC(=S)N1 (stereo unspecified)	0	0	0	0	0	0	-	-
Cc1cccn2c(CN(C)CCC3CCCCO3)c(C(=O)N3CCCCC3)nc12 (stereo unspecified)	0	0	0	0	0	38	0	0
O=C(c1cc(-c2ccc(F)cc2)on1)N1CCCCCC1	0	0	0	0	0	36	0	26
COc1ccc(OCC(O)Cn2c(=N)n(Cc3ccccc3)c3ccccc32)cc1 (stereo unspecified)	0	0	0	0	0	38	31	57
Cc1ccc(-c2csc(=Nc3cccnc3)n2CCCn2ccnc2)cc1C	0	0	0	0	0	0	-	-
Cc1cccc2cc3c(nc12)SC(=NCC1CCCO1)N(Cc1ccco1)C3 (stereo unspecified)	0	0	-	0	-	22	0	60
COCCN(C(=O)COC(=O)C1CC1C)c1c(N)n(Cc2ccccc2)c(=O)[nH]c1=O (stereo unspecified)	0	0	0	0	0	-	-	-
CCOC(=O)c1c(CSCc2ccccc2)oc2ccc(O)c(CN(C)C)c12	0	0	0	0	0	40.1	40.3	67.8
O=C(CCN(CCO)Cc1ccccc1)Nc1ccc(Br)cc1	0	0	0	0	0	24	24	0
O=C(NCCC1=CCCCC1)c1ccc(Cl)c(S(=O)(=O)N2CCCCC2)c1	0	0	0	0	0	50	44	50
CCN(c1ccccc1)S(=O)(=O)c1ccc(NC(=O)c2nc(S(C)(=O)=O)ncc2Cl)cc1	62	46	-	0	-	98	97	102
CCN1CCN(Cc2c3ccccc3cc3ccccc23)CC1	0	0	0	0	0	0	-	-
Cc1cc(CN(C)C(=O)CC2C(=O)NCCN2Cc2c(F)cccc2Cl)n[nH]1 (stereo unspecified)	0	0	0	0	0	0	-	-
Cc1ccc2c(c1)c1c3n2CCN=C3CCC1	0	0	0	0	0	0	-	-
N#Cc1cc(F)cc(OCCCN2CCC(C(O)(c3ccccc3)c3ccccc3)CC2)c1	-	-	0	-	0	-	-	-
